Laboratory results from ChEMBL document CHEMBL1138032, “New 2',6'-dimethyl-L-tyrosine (Dmt) opioid peptidomimetics based on the Aba-Gly scaffold. Development of unique mu-opioid receptor ligands” (J Med Chem, 2006).
Square brackets hold non-standard residues; d marks the D form. Peptide text beside a SMILES is read from it. * marks the point of attachment. Dmt = Cc1cc(O)cc(C)c1C[C@H](N)C(=O)O; Tic = O=C(O)[C@@H]1Cc2ccccc2CN1; NHBn = c1ccc(CN*)cc1; NHPh = c1ccc(N*)cc1

Columns and labels:
[1] = molecular target: Delta-type opioid receptor (Mus musculus, UniProt P32300); assay: (§1) Agonist activity at delta opioid receptor by mouse vas deferens assay; format: functional, tissue-based
Delta-type opioid receptor, sequence (P32300 whole entry): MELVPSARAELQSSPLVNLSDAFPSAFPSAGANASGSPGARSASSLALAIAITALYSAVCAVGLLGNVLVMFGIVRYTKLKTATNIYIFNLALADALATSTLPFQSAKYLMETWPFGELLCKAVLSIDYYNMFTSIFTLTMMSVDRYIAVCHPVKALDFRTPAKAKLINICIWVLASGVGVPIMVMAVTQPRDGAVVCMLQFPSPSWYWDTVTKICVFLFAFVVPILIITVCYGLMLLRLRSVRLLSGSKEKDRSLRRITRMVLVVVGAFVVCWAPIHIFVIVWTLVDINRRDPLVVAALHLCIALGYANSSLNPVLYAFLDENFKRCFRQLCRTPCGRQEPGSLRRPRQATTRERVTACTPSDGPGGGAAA
How it was run: (§2)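 Isolated mouse vas deferens was field-stimulated with supramaximal bipolar rectangular pulses. Agonism was read as inhibition of the electrically evoked twitch, referenced to deltorphin C. IC50 came from dose-response curves over at least six experiments on fresh tissue.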

[2] = molecular target: Mu-type opioid receptor (Cavia porcellus, UniProt P97266); assay: Agonist activity at mu opioid receptor by guinea pig ileum assay; format: functional, tissue-based
Mu-type opioid receptor, sequence (P97266 whole entry): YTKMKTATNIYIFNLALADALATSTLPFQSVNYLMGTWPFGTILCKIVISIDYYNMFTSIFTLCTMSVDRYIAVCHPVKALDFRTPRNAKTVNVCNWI
How it was run: as §2, with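 “Myenteric plexus–longitudinal muscle from male guinea pig ileum” for “Isolated mouse vas deferens”, “dermorphin.” for “deltorphin C.”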

[3] = molecular target: Delta-type opioid receptor (Mus musculus) (UniProt P32300); assay: as §1; format: functional, tissue-based; how it was run: as §2
Delta-type opioid receptor (Mus musculus), sequence (P32300 whole entry): as the sequence (P32300 whole entry) above

[4] = molecular target: Delta-type opioid receptor (Mus musculus) (UniProt P32300); assay: Activity at delta opioid receptor by mouse vas deferens assay; format: functional, tissue-based; conditions: filed as partial agonist; how it was run: as §2
[5] = molecular target: Opioid receptors; mu & delta (Homo sapiens) (UniProt P41143+P35372); assay: Selectivity for delta opioid receptor over mu opioid receptor; format: protein assay
Opioid receptors; mu & delta (Homo sapiens), sequence (P35372 whole entry, looked up): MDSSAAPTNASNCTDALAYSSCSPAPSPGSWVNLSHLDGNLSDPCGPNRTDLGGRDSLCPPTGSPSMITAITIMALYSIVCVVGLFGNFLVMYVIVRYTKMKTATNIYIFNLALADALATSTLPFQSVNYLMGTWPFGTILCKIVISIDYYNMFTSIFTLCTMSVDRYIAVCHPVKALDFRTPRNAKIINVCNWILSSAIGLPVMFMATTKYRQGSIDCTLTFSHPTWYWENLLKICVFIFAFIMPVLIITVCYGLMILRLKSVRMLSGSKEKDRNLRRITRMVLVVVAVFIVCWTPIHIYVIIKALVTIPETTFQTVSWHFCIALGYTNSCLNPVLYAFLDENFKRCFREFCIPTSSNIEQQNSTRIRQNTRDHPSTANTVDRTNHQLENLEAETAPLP
Opioid receptors; mu & delta (Homo sapiens), sequence (P41143 whole entry, looked up): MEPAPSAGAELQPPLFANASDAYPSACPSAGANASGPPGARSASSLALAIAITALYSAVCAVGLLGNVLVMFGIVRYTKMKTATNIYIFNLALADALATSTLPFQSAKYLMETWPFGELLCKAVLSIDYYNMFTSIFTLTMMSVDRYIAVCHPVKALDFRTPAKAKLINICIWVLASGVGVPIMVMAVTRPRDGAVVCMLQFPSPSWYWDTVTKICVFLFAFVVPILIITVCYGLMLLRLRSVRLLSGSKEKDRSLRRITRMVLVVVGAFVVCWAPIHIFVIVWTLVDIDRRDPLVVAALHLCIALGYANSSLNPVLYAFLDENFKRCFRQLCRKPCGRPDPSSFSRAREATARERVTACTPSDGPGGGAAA
How it was run: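 Non-specific binding was set with 2 μM unlabeled peptide. Five to eight peptide doses were run in duplicate, with independent repeats on different preparations. Samples were filtered on 0.1% polyethylenimine-soaked glass fiber filters and washed thrice with ice-cold buffered BSA. Ki was derived by Cheng–Prusoff.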

Compound: Cc1cc(O)cc(C)c1C[C@H](N)C(=O)N[C@H]1Cc2ccccc2CN(CC(=O)NCc2ccccc2)C1=O
- IC50 [1]: 830 nM
- IC50 [2]: 51 nM

Compound: Cc1cc(O)cc(C)c1C[C@H](N)C(=O)N[C@H]1Cc2ccccc2CN(CC(=O)Nc2ccccc2)C1=O
- %max [3]: 40%
- IC50 [1]: 650 nM
- Activity [4]: Partial agonist
- IC50 [2]: 95 nM

Compound: Cc1cc(O)cc(C)c1C[C@H](N)C(=O)N[C@H]1Cc2ccccc2CN(Cc2nc3ccccc3[nH]2)C1=O
- %max [3]: 40%
- IC50 [1]: 2700 nM
- Activity [4]: Partial agonist
- IC50 [2]: 231 nM

Compound: Cc1cc(O)cc(C)c1C[C@H](N)C(=O)N1Cc2ccccc2C[C@H]1C(=O)NCC(=O)Nc1ccccc1 (H-[Dmt]-[Tic]-Gly-NHPh)
- IC50 [1]: 3.02 nM
- IC50 [2]: 2.57 nM
- Selectivity ratio [5]: 3.6

Compound: Cc1cc(O)cc(C)c1C[C@H](N)C(=O)N1Cc2ccccc2C[C@H]1C(=O)NCC(=O)NCc1ccccc1 (H-[Dmt]-[Tic]-Gly-NHBn)
- IC50 [2]: 2.69 nM
- Selectivity ratio [5]: 5.3
